Results as given in PMC8359308 (Clinical Pharmacology in Drug Development, 2020).
Read-outs that look alike come from different tables or passages of the source.

Assays:
[1] = system: cytochrome P450 (CYP) 3A4/5; details: human hepatocytes, reaction phenotyping; cited from earlier work
[2] = Safety assessment after single oral 100 mg dose; format: in vivo, human; details: all 24 participants
Procedure, shortened: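 Participants were confined from day -1 through day 6, with telephone follow-up 28–35 days post-dose. AEs, laboratory values, physical examination, vital signs, ECGs and concomitant medications were monitored throughout. AEs were treatment-emergent if onset or worsening came after dosing and before follow-up, and were coded with MedDRA 22.0. Baseline was the last predose measurement. Analysis was descriptive.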

[3] = cited from earlier work
[4] = ketoconazole coadministered versus glasdegib alone; cited from earlier work
[5] = rifampin coadministered versus glasdegib alone; cited from earlier work
[6] = Unbound fraction in plasma by equilibrium dialysis; format: in vitro ADME, human; details: for f u (fraction of unbound drug in plasma): geometric mean (%CV); for f u in plasma: statistic not given
[7] = food with high calories and high fat content or concurrent rabeprazole; cited from earlier work
[8] = Phase I single-dose pharmacokinetics of unbound plasma glasdegib; format: in vivo, human; details: single oral 100 mg, fasted
Procedure, shortened: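 Single oral 100 mg tablet with about 240 mL water after a fast of at least 10 h, with no food for 4 h post-dose. Unbound samples were taken predose and at 1, 2 and 4 h. K2EDTA plasma was dialysed against PBS to equilibrium (6 h). Sertraline (300 ng/mL) served as positive control and glasdegib (100 ng/mL) as dialysis QC. Samples were read by LC-MS/MS (LLQ 1 ng/mL). Unbound parameters = fu × total noncompartmental values.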

[9] = mostly normal hepatic function or mild hepatic impairment; cited from earlier work
[10] = format: in vivo, human; details: for AUC(0-inf) / AUC(0-t) / Tmax: po, total glasdegib; for AUC(0-inf): AUCinf; for AUC(0-inf) / AUC(0-t) / Tmax / CL/F, total glasdegib / Cmax, total glasdegib: single oral 100 mg, fasted; for AUC(0-t): AUClast; for Tmax: median (range)
Procedure, shortened: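 Single oral 100 mg tablet dose of test compound after ≥10 h fast, with about 240 mL water and no food for 4 h. Plasma drawn predose and 1–120 h post-dose, total drug measured by validated LC-MS/MS. AUCinf (AUClast + Clast/kel, linear/log trapezoidal) and observed Cmax came from noncompartmental analysis. Log-transformed values were compared by one-way ANOVA (unequal variance), giving adjusted GMR versus normal-function controls with 90% CI.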

[11] = moderate hepatic impairment (n = 8), arithmetic mean ± SD
[12] = moderate hepatic impairment (n = 8), geometric mean (%CV)
[13] = normal hepatic function (n = 8), arithmetic mean ± SD
[14] = normal hepatic function (n = 8), geometric mean (%CV)
[15] = severe hepatic impairment (n = 8), arithmetic mean ± SD
[16] = severe hepatic impairment (n = 8), geometric mean (%CV)
[17] = human, plasma, 100 mg, moderate hepatic impairment (n = 8), arithmetic mean ± SD
[18] = human, plasma, 100 mg, moderate hepatic impairment (n = 8), geometric mean (%CV)
[19] = human, plasma, 100 mg, normal hepatic function (n = 8), arithmetic mean ± SD
[20] = human, plasma, 100 mg, normal hepatic function (n = 8), geometric mean (%CV)
[21] = human, plasma, 100 mg, severe hepatic impairment (n = 8), arithmetic mean ± SD
[22] = human, plasma, 100 mg, severe hepatic impairment (n = 8), geometric mean (%CV)
[23] = severe hepatic impairment cohort

CN1CC[C@@H](NC(=O)Nc2ccc(C#N)cc2)C[C@@H]1c1nc2ccccc2[nH]1 [glasdegib]
enzyme in glasdegib biotransformation [1]: major enzyme
clinically significant changes in laboratory values, vital signs, or ECGs [2]: no clinically significant changes in vital signs or ECGs
deaths, serious AEs, severe treatment-emergent AEs, discontinuations [2]: no deaths, serious AEs, severe treatment‐emergent AEs, discontinuations from the study
dose proportionality of pharmacokinetics [3]: linear dose‐proportional pharmacokinetics
mean half-life ([3]; clinical dose of 100 mg once daily): 17.4 h
unbound in plasma ([3]; plasma protein binding, moderately to highly bound): < 10%
increase in glasdegib AUCinf [4]: 2.4 fold
increase in glasdegib Cmax [4]: 1.4 fold
decrease in glasdegib AUCinf [5]: approximately 70%
decrease in glasdegib Cmax [5]: 35%
f u (fraction of unbound drug in plasma) ([6]; moderate hepatic impairment (n = 8)): 0.08 (7)
f u in plasma ([6]; moderate hepatic impairment group): 0.08
f u (fraction of unbound drug in plasma) ([6]; normal hepatic function (n = 8)): 0.08 (16)
f u in plasma ([6]; normal hepatic function cohort): 0.08
f u (fraction of unbound drug in plasma) ([6]; severe hepatic impairment (n = 8)): 0.12 (15)
f u in plasma ([6]; severe hepatic impairment group): 0.12
higher f u compared with the normal function cohort ([6]; severe impairment cohort): 50%
effect on glasdegib exposure [7]: minimal effect
CLu/F, unbound glasdegib [8, 11]: 104.6 ± 34.6 L/h
CLu/F, unbound glasdegib [8, 12]: 100.2 (31) L/h
CLu/F, unbound glasdegib [8, 13]: 124.7 ± 43.5 L/h
CLu/F, unbound glasdegib [8, 14]: 118.4 (35) L/h
CLu/F, unbound glasdegib [8, 15]: 111.9 ± 58.1 L/h
CLu/F, unbound glasdegib [8, 16]: 101.6 (47) L/h
baseline hepatic function as covariate for variation in glasdegib PK [9]: not a statistically significant covariate
half-life ([10]; human, plasma, oral, 100 mg, mean terminal half-life, range across all hepatic function groups): 1100 to 1240 min
AUC(0-inf) [10, 17]: 12300 ± 3500 ng·h/mL
AUC(0-inf) [10, 18]: 11900 ng·h/mL
AUC(0-inf) [10, 19]: 11900 ± 6100 ng·h/mL
AUC(0-inf) [10, 20]: 10700 ng·h/mL
AUC(0-inf) [10, 21]: 8660 ± 3130 ng·h/mL
AUC(0-inf) [10, 22]: 8110 ng·h/mL
AUC(0-t) [10, 17]: 12200 ± 3460 ng·h/mL
AUC(0-t) [10, 18]: 11800 ng·h/mL
AUC(0-t) [10, 19]: 11800 ± 6080 ng·h/mL
AUC(0-t) [10, 20]: 10600 ng·h/mL
AUC(0-t) [10, 21]: 8480 ± 3100 ng·h/mL
AUC(0-t) [10, 22]: 7940 ng·h/mL
Tmax ([10]; human, plasma, 100 mg, moderate hepatic impairment (n = 8)): 2.5 h
Tmax ([10]; human, plasma, 100 mg, normal hepatic function (n = 8)): 1.5 h
Tmax ([10]; human, plasma, 100 mg, severe hepatic impairment (n = 8)): 1 h
reduction in AUCinf versus normal hepatic function, total glasdegib [10, 23]: 24%
reduction in Cmax versus normal hepatic function, total glasdegib [10, 23]: 42%
CL/F, total glasdegib [10, 11]: 8.8 ± 2.8 L/h
Cmax, total glasdegib [10, 11]: 899.8 ± 215.7 ng/mL
CL/F, total glasdegib [10, 12]: 8.4 (31) L/h
Cmax, total glasdegib [10, 12]: 875.9 (26) ng/mL
CL/F, total glasdegib [10, 13]: 10.2 ± 4.3 L/h
Cmax, total glasdegib [10, 13]: 989.9 ± 373.1 ng/mL
CL/F, total glasdegib [10, 14]: 9.3 (49) L/h
Cmax, total glasdegib [10, 14]: 924.4 (43) ng/mL
CL/F, total glasdegib [10, 15]: 13.3 ± 5.8 L/h
Cmax, total glasdegib [10, 15]: 612.0 ± 342.8 ng/mL
CL/F, total glasdegib [10, 16]: 12.3 (42) L/h
Cmax, total glasdegib [10, 16]: 536.3 (59) ng/mL
